From publication PMC5453640 (Journal of medicinal chemistry, 2017)
Entries after “also recorded” stand apart in the source; their conditions may differ.

Assays:
[1] = molecular target: T1, wild-type CFTR (Homo sapiens, UniProt P13569); assay: cell-based plate reader assay of CFTR function; conditions: for CFTR activation potency of synthesized analogs, comparison in words: Charts 1-3; for CFTR activation potency of commercial analogs, SAR summary in words: commercially available analogs of 1, Supporting Information Table 1
[2] = system: TMEM16A; assay: TMEM16A plate reader assay in FRT cells expressing YFP; format: cell-based; conditions: 10 μM
In short: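 FRT cells stably coexpressing TMEM16A and YFP-H148Q halide sensor, test compound at 10 μM. Activation was tested by iodide addition and inhibition by iodide plus ATP. Assay run like the CFTR plate assay: 2 s baseline, then 12 s after rapid iodide addition. The initial iodide influx rate from YFP quenching was taken as channel function. Representative of two to four experiment sets.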

[3] = system: FRT cells; assay: Alamar Blue cytotoxicity assay; format: cell-based, rat; conditions: 10 μM, 8 h
[4] = molecular target: T1, wild-type CFTR; assay: short-circuit current measurement in CFTR-expressing FRT cells; format: cell-based; conditions: compared with maximal concentration of forskolin
In short: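 FRT cells expressing human wild-type CFTR on inserts in Ussing chambers. Basolateral HCO3−-buffered and apical half-Cl− solutions; basolateral membrane permeabilized with 250 μg/mL amphotericin B. Gassed with 95% O2/5% CO2 at 37 °C under voltage clamp. Sequence: low forskolin, cumulative test compound, maximal forskolin, then 10 μM CFTRinh-172. EC50 from concentration–response, n = 3.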

[5] = system: non-TMEM16A calcium-activated chloride channel (CaCC) in HT-29 cells; assay: non-TMEM16A CaCC plate reader assay in HT-29 cells expressing YFP; format: cell-based; conditions: 10 μM
In short: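 HT-29 cells expressing cytoplasmic YFP halide sensor, test compound at 10 μM. Activation was tested by iodide addition and inhibition by iodide plus ATP, reading YFP fluorescence quenching from iodide influx. The initial rate of iodide influx was computed as a linear measure of non-TMEM16A CaCC function. Representative of two to four experiment sets.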

[6] = system: cellular cAMP in FRT cells; assay: cAMP immunoassay in FRT cells; format: cell-based, rat; conditions: 10 μM, 10 min, without or with 90 nM forskolin
[7] = format: in vitro ADME; conditions: 5 μM, rat hepatic microsomes, NADPH
[8] = system: tear fluid secretion in mice; conditions: cited from earlier work
[9] = molecular target: CFTR in HBE cells (Homo sapiens, UniProt P13569); assay: CFTR activation in HBE cells by short-circuit current; format: cell-based
[10] = system: tear volume in wild-type mice; assay: tear fluid volume after single ocular delivery, wild-type mice; format: in vivo, mouse
[11] = system: cytoplasmic calcium in FRT cells; assay: cytoplasmic calcium by Fluo-4 fluorescence in FRT cells; format: cell-based, rat; conditions: 10 μM, 5 min pretreatment
[12] = system: tear volume in CF mice lacking functional CFTR; assay: tear fluid volume after single ocular delivery, CF mice; format: in vivo, mouse; conditions: single ocular delivery 250 pmol

T1 sequence (P13569 whole entry): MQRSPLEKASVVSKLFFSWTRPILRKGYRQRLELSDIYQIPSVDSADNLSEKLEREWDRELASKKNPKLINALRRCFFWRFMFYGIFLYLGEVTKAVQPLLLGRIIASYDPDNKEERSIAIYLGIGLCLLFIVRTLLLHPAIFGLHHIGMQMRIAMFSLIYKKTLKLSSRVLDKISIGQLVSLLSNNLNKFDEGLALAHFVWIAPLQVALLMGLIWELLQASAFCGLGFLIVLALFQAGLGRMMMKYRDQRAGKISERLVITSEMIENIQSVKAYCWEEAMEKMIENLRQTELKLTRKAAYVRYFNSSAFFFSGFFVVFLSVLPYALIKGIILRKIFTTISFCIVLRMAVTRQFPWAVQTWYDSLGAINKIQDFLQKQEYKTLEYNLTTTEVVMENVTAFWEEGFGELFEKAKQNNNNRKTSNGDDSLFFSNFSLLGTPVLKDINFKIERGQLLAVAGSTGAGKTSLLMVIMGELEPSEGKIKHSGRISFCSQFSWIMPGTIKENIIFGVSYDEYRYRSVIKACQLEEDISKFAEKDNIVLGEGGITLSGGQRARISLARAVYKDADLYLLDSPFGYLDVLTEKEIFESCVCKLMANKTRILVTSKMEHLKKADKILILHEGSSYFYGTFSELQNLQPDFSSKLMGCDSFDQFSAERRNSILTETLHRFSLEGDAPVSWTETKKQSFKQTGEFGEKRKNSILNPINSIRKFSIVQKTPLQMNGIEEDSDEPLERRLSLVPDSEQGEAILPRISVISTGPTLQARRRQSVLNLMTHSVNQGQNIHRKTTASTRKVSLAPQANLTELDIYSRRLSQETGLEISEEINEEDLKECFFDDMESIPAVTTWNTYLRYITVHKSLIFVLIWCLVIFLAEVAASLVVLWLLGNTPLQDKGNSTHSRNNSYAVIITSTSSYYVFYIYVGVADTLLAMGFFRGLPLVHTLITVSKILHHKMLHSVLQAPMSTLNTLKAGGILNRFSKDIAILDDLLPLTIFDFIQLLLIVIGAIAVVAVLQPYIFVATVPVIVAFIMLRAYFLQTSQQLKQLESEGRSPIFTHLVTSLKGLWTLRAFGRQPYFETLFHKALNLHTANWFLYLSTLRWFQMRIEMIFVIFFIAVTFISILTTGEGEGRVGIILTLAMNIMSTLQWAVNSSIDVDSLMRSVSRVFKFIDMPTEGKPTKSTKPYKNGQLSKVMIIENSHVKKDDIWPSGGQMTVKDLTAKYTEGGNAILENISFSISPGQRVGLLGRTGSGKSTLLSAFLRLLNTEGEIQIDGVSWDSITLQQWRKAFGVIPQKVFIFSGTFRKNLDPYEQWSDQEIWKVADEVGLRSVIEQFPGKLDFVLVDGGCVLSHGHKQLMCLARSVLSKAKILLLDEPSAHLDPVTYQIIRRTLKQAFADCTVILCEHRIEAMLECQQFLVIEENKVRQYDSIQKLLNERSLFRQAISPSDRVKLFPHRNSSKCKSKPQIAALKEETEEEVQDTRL
Sequence of CFTR in HBE cells (P13569 whole entry): as above

With `CCN(CC)c1nc(Nc2cccc(C(=O)O)c2)nc(OC(C(F)(F)F)C(F)(F)F)n1` [6a] as the compound, how does the “CFTR activation potency of synthesized analogs, comparison in words” value [1] read?
The value was “comparable or slightly better potency than non-substituted aniline (1)”.

For `CCN(CC)c1nc(Nc2cccc(F)c2)nc(OC(C(F)(F)F)C(F)(F)F)n1` [6b], which “CFTR activation potency of synthesized analogs, comparison in words” value [1] is on record?
The value was “comparable or slightly better potency than non-substituted aniline (1)”.

For `CCN(CC)c1nc(Nc2cccc(Cl)c2)nc(OC(C(F)(F)F)C(F)(F)F)n1` [6c], which “CFTR activation potency of synthesized analogs, comparison in words” value [1] is on record?
Its value is “significantly reduced potency”.

Which “CFTR activation potency of synthesized analogs, comparison in words” value [1] does the source give for `CCN(CC)c1nc(Nc2cccc([N+](=O)[O-])c2)nc(OC(C(F)(F)F)C(F)(F)F)n1` [6d] here?
Its value is “comparable or slightly better potency than non-substituted aniline (1)”.

Which results are given for `CCN(CC)c1nc(Nc2ccc3cn[nH]c3c2)nc(OC(C(F)(F)F)C(F)(F)F)n1` [6h]?
CFTR activation potency of synthesized analogs, comparison in words [1]: less potent than 1; fold more potent than regioisomer 6i ([1]; EC50 ratio, Chart 2): ~ 3 fold

For `CCN(CC)c1nc(Nc2ccc3[nH]ncc3c2)nc(OC(C(F)(F)F)C(F)(F)F)n1` [6i], which “CFTR activation potency of synthesized analogs, comparison in words” value [1] is on record?
Its value is “less potent than 1”.

For `CCN(CC)c1nc(Nc2ccc3ncoc3c2)nc(OC(C(F)(F)F)C(F)(F)F)n1` [6j], which “CFTR activation potency of synthesized analogs, comparison in words” value [1] is on record?
The value was “greater potency than 1”.

For `CCN(CC)c1nc(Nc2ccc3ncsc3c2)nc(OC(C(F)(F)F)C(F)(F)F)n1` [6k], which “inhibition or activation of CaCC in TMEM16A-expressing FRT cells” value [2] is on record?
The value was “neither inhibited nor activated”.

What about the “cytotoxicity (Alamar Blue)” value [3] of the same compound?
The value was “did not produce significant toxicity”.

What about the “extent of CFTR activation (short-circuit current)” value [4] of the same compound?
Its value is “full CFTR activation”.

What about the “inhibition or activation of CaCC in HT-29 cells” value [5] of the same compound?
Its value is “neither inhibited nor activated”.

What about the “CFTR activation potency of synthesized analogs, comparison in words” value [1] of the same compound?
Its value is “significantly greater potency than 1”.

And the “fold increase in potency over benzoxazole 6j” value ([1]; EC50 ratio, Chart 2)?
Its value is ~ 3 fold.

What about the “elevation of cellular cAMP” value [6] of the same compound?
Its value is “did not elevate cellular cAMP”.

For `CNc1nc(Nc2ccc(C(C)=O)cc2)nc(OC(C(F)(F)F)C(F)(F)F)n1` [K001], which “CFTR activation potency of commercial analogs, SAR summary in words” value [1] is on record?
Its value is “reduced activity”.

With `COc1nc(Nc2ccc([N+](=O)[O-])cc2)nc(OC)n1` [K023] as the compound, how does the “CFTR activation potency of commercial analogs, SAR summary in words” value [1] read?
The value was “greatly reduced potency”.

For `CC(C)(C)Nc1nc(Nc2ccc(OC(F)(F)Cl)cc2)nc(OCC(F)(F)F)n1` [K029], which “CFTR activation potency of commercial analogs, SAR summary in words” value [1] is on record?
Its value is “reduced potency”.

For `CNc1nc(Nc2ccc([N+](=O)[O-])cc2)nc(OCC(F)(F)C(F)F)n1` [K032], which “CFTR activation potency of commercial analogs, SAR summary in words” value [1] is on record?
The value was “best potency”.

Which “CFTR activation potency of commercial analogs, SAR summary in words” value [1] does the source give for `CCC(C)Nc1nc(Nc2ccc([N+](=O)[O-])cc2)nc(OC(C(F)(F)F)C(F)(F)F)n1` (stereo not drawn) [K056] here?
Its value is “reduced potency”.

For `C=CCNc1nc(Nc2cccc([N+](=O)[O-])c2)nc(OC(C(F)(F)F)C(F)(F)F)n1` [K059], which “CFTR activation potency of commercial analogs, SAR summary in words” value [1] is on record?
The value was “best potency”.

Which “CFTR activation potency of commercial analogs, SAR summary in words” value [1] does the source give for `FC(F)(F)COc1nc(Nc2ccc(OC(F)(F)F)cc2)nc(NC2CC2)n1` [K079] here?
The value was “reduced activity”.

Which “metabolic stability in hepatic microsomes, in words” value [7] does the source give for `CCN(CC)c1nc(Nc2ccccc2)nc(OC(C(F)(F)F)C(F)(F)F)n1` [compound 1, N,N-Diethyl-6-[(1,1,1,3,3,3-hexafluoropropan-2-yl)oxy]-N′-phenyl-1,3,5-triazine-2,4-diamine] here?
Its value is “metabolized rapidly”.

What about the “tear fluid secretion after topical delivery” value [8] of the same compound?
Its value is “increased tear fluid secretion in mice; also recorded: increased tear fluid secretion after topical delivery”.

And the “CFTR activation potency of synthesized analogs, comparison in words” value [1]?
The value was “more potent than tetrafluoropropanol (7a)”.

What about the “CFTR activation potency of commercial analogs, SAR summary in words” value [1] of the same compound?
Its value is “best potency”.

Which “CFTR activation in HBE cells after forskolin” value ([9]; 0.1 μM compound, after 100 nM forskolin) does the source give for `CNc1nc(Nc2ccccc2)nc(OCC(F)(F)C(F)F)n1` [compound 12, N-Methyl-N′-phenyl-6-(2,2,3,3-tetrafluoropropoxy)-1,3,5-triazine-2,4-diamine] here?
Its value is “fully activated CFTR”.

What about the “CFTR activation in HBE cells without forskolin” value ([9]; absence of basal CFTR phosphorylation produced by forskolin) of the same compound?
The value was “did not activate CFTR”.

And the “duration of sustained in vivo efficacy in increasing tear volume” value ([10]; mice, dose not given)?
Its value is “at least 8 h”.

And the “time over which tear volume returned to baseline” value ([10]; wild-type mice, single topical dose 100 μM (250 pmol))?
Its value is 12 to 24 h.

And the “duration of sustained increase in tear volume” value ([10]; wild-type mice, single topical dose 100 μM (250 pmol) in 2.5 μL)?
Its value is 8 h.

And the “duration of sustained effect on tear volume” value ([10]; wild-type mice, single topical dose down to 25 pmol)?
The value was 8 h.

And the “time of maximal tear volume” value ([10]; wild-type mice, single topical doses down to 25 pmol)?
Its value is 1 to 3 h.

And the “inhibition or activation of CaCC in TMEM16A-expressing FRT cells” value [2]?
Its value is “neither inhibited nor activated”.

And the “cytotoxicity (Alamar Blue)” value [3]?
Its value is “did not produce significant toxicity”.

What about the “increase of cytoplasmic calcium” value [11] of the same compound?
The value was “without causing cAMP or calcium elevation”.

What about the “extent of CFTR activation (short-circuit current)” value [4] of the same compound?
The value was “fully activated CFTR chloride conductance; also recorded: full CFTR activation”.

And the “effect on tear volume in CF mice” value [12]?
The value was “without effect; also recorded: did not increase tear volume”.

And the “inhibition or activation of CaCC in HT-29 cells” value [5]?
Its value is “neither inhibited nor activated”.

What about the “fold better EC50 than diethylamine analog 6a” value ([1]; EC50 ratio, Chart 3) of the same compound?
Its value is ~ 50 fold.

What about the “fold more potent than hexafluoropropanol analog 11” value ([1]; EC50 ratio, Chart 3) of the same compound?
Its value is ~ 3 fold.

And the “elevation of cellular cAMP” value [6]?
The value was “without causing cAMP or calcium elevation; also recorded: did not elevate cellular cAMP”.
